Source: PubChem
Sampled rows, rich in hits. Any-hit rate of the full collection: about 3.7%.
bCat nuc transl = alters nuclear translocation of beta-catenin in HeLa cells; immunofluorescence imaging; nuclear translocation activity, % at 5 µM; actives 0.3% (n = 190,000); AID 1665;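 active = nuclear translocation activity above 50% at 5 µM, with a well cell count of 50 or more; inconclusive = wells under 50 cells across six images, flagged as toxic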;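 note: per-cell ratio of nuclear to cytoplasmic median beta-catenin stain intensity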
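Test system: human HeLa cells, native beta-catenin. Compound dosing: 5 µM primary single dose, 0.1% DMSO, 0.02–20 µM confirmation series. Incubation: compound exposure 24 h at 37°C. Detection: beta-catenin immunostaining with DAPI counterstain, 20x imaging, 6 fields/well. Read-out basis: Nuclear/cytoplasmic beta-catenin signal ratio, % activation.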
MT stabilize HCS = microtubule stabilization, imaging screen. HeLa tubulin immunostaining HCS, 24 h; share of cells brighter than vehicle mean+2SD. % tubulin-high responders, % at 10 µM. actives 0.83% (n = 200,000). AID 2205;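 active = plate Z-score above 3 for both tubulin-high and condensed-nucleus cell shares, with cell loss under 80%, at 10 µM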;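 note: anti alpha tubulin signal scored within the nucleus-defined area of each cell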
DTT redox prof = compounds producing H2O2 with reducing agent – biochemical, NIH compound library profiling, artefact control for MLSCN library redox annotation, primary screen | activation, % at 10 µM | AID 878 | DTT-dependent redox cycling H2O2, phenol red/HRP absorbance; 100% = 100 µM peroxide control, 0% = buffer | actives 0.03% (n = 200,000);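 active = activation of at least 50% relative to the plate's high and low controls in the primary single-dose screen; inactive = activation below 50%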;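 note: compound incubated with DTT at 0.8 mM final as the reducing agent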
Cl transport mod = modulators of human KCC2 chloride dependent transport. Q9H2X9. KCC2 cells, thallium flux FluoZin-2 fluorescence. B-score of Tl+ flux slope (higher = more flux/activation; lower = inhibition) at 10 µM. actives 2.2% (n = 190,000). AID 1456;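 active = thallium flux slope and its plate-corrected score both differing from the plate sample mean at a set confidence after two filtering rounds, in either direction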;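 note: slope of fluorescence scaled to starting intensity during 10 to 20 s after thallium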
Target sequence (Q9H2X9 whole entry, looked up): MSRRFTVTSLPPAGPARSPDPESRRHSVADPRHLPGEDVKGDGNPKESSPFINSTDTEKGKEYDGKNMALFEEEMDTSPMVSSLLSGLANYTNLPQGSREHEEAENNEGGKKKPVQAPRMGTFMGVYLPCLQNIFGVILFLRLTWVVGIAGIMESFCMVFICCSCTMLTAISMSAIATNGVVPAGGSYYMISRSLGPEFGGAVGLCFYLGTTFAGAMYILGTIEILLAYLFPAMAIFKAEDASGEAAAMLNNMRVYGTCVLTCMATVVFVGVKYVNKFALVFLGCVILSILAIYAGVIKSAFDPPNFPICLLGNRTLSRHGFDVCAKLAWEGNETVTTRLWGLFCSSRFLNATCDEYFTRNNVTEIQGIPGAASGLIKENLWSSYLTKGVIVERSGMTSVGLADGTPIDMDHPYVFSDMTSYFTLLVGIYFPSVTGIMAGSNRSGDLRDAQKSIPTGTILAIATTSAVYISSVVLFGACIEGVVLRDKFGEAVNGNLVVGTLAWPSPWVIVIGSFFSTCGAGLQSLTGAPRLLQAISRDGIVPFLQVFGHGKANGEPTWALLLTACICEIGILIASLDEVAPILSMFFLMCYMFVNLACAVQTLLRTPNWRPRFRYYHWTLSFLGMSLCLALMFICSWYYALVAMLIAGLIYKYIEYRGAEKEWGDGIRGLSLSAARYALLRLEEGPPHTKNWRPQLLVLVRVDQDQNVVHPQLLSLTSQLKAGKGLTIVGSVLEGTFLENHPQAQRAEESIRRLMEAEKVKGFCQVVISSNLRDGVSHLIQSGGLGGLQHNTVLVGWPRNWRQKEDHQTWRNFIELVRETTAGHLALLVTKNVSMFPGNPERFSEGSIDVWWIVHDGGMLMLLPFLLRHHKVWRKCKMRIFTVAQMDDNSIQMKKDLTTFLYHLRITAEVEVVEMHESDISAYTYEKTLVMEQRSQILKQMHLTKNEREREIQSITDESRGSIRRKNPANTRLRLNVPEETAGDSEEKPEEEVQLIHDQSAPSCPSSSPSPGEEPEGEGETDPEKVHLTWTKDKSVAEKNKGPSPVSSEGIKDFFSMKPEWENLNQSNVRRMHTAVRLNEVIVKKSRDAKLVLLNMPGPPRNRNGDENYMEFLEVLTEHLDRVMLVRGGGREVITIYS
ROMK primary = human ROMK K+ channel modulation, primary screen; Tet-inducible ROMK, thallium flux fluorescence; actives lie on both sides; actives 2% (n = 130,000); P48048; AID 1918; B-score at 10 µM;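 active = signal ratio slope over the read window, or its plate-corrected B-score, at least 3 SD from the plate mean, either direction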;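 note: B-score of the F/F0 ratio slope over 7 to 12 s after thallium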
KCC2 sec1 = KCC2 (human) modulation, secondary assay; shares compounds with Cl transport mod; HEK293-KCC2, thallium flux, FluoZin2 fluorescence; hits give high values; normalised thallium flux (F/F0 slope) at 10 µM; actives 15% (n = 3,700); AID 1713;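 active = thallium flux slope above the same plate's solvent-only control mean plus 3 SD; inconclusive = the two replicate wells disagree; inactive = no significant difference from solvent-only control wells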
KCC2 bumet counter = thallium flux despite bumetanide block in KCC2 cells, secondary assay 3. shares compounds with Cl transport mod. actives 49% (n = 3,700). HEK293-KCC2 + bumetanide/ouabain, thallium flux FluoZin2; hits give high values. normalized thallium flux at 10 µM;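 active = thallium entry rate above the same plate's blocked-transporter control wells by more than 3 SD; inconclusive = the two repeat wells disagree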;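 note: raw slope of fluorescence over initial fluorescence between 10 and 20 s after thallium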
KCC2 secondary2 = KCC2 (human) modulation, second secondary assay; shares compounds with Cl transport mod; HEK293-KCC2, thallium flux FluoZin2 fluorescence; actives lie on both sides; F/F0 rise rate, 10–20 s post-thallium; normalized thallium flux at 10 µM; actives 23% (n = 3,700);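 active = thallium flux slope more than 3 SD above or below the plate's solvent-only control mean, mostly below; inconclusive = the two repeat wells disagreed; inactive = no significant shift from solvent-only controls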
HEK293 Tl flux = acts in parental HEK cells, KCC2 counter-screen; actives 46% (n = 3,700); shares compounds with Cl transport mod; HEK293 parental cells, thallium flux FluoZin2, ouabain; baseline-ratio fluorescence slope, 10–20 s after thallium; thallium flux rate (normalised fluorescence) at 10 µM;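 active = thallium flux rate significantly above the same plate's solvent-only control wells, beyond their mean plus 3 SD; inconclusive = the two replicate wells gave conflicting results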
KCC2 retest ouab = confirmation of human KCC2 modulators with ouabain | shares compounds with Cl transport mod | HEK293-KCC2, thallium flux FluoZin2 fluorescence; bidirectional: low = inhibitor, high = activator | raw Tl+ flux slope (below DMSO = inhibition, above = activation) at 10 µM | actives 48% (n = 3,700);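 active = thallium flux slope beyond 3 SD from same-plate DMSO control mean in most replicates, usually higher, sometimes lower; inconclusive = repeat tests gave conflicting results; inactive = no significant difference from controls in most replicates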;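 note: slope of initial-normalized fluorescence between seconds 10 and 20 after thallium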
HEK293 Tl flux2 = parental HEK flux effect, counter-screen 2; shares compounds with Cl transport mod; HEK293 parental, thallium flux FluoZin-2 fluorescence slope; thallium flux slope at 10 µM; actives 33% (n = 3,700);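 active = thallium flux slope above the same plate's solvent-control mean plus 3 SD in both duplicate wells; inconclusive = duplicate wells that disagreed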;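 note: run without ouabain in cells lacking the KCC2 cotransporter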
Large screens that a line does not name were inactive (follow-up assays come after a bar, where shown).

C=CCn1c(C)cc(C(=O)CSc2nnc(NCc3ccccc3)s2)c1C	MT stabilize HCS 40.4, Cl transport mod -2.69 | KCC2 sec1 inactive | KCC2 bumet counter inactive | KCC2 secondary2 inactive | HEK293 Tl flux inconclusive | KCC2 retest ouab inconclusive | HEK293 Tl flux2 inactive
O=C1CN2NC(=S)N(c3ccccc3)C2=CN1c1ccc(Cl)cc1	none
O=C(/C=C/c1ccc(Br)cc1)NC(=S)NNC(=O)c1ccco1	Cl transport mod 3.9 | KCC2 sec1 inactive | KCC2 bumet counter 0.01 | KCC2 secondary2 inactive | HEK293 Tl flux inconclusive | KCC2 retest ouab inactive | HEK293 Tl flux2 inactive
Cc1cccc[n+]1CCCCCCCCCC[n+]1ccccc1C	none
COC(=O)[C@@H](NC(=O)O[C@@H]1C(=O)c2cc(Br)ccc2O[C@H]1c1cccc(OC)c1)C(C)C	Cl transport mod 9.3 (no result: bCat nuc transl) | KCC2 sec1 inactive | KCC2 bumet counter 0.013 | KCC2 secondary2 inactive | HEK293 Tl flux 0.015 | KCC2 retest ouab inconclusive | HEK293 Tl flux2 inconclusive
Cc1cc(C(=O)OCC(=O)Nc2cccc(S(=O)(=O)N(C)C)c2)c2ccccc2n1	Cl transport mod -2.89 | KCC2 sec1 inactive | KCC2 bumet counter inactive | KCC2 secondary2 inactive | HEK293 Tl flux 0.00571 | KCC2 retest ouab inactive | HEK293 Tl flux2 inactive
CNC(=O)CN(c1cccc(Br)c1)S(C)(=O)=O	none (no result: bCat nuc transl) | KCC2 sec1 inactive | KCC2 bumet counter inactive | KCC2 secondary2 inactive | HEK293 Tl flux inactive | KCC2 retest ouab inactive | HEK293 Tl flux2 inactive
CC(C)(C)c1ccc(NC(=O)NC2CCCc3ccccc32)cc1 (stereo not drawn)	none (no result: MT stabilize HCS, DTT redox prof, ROMK primary)
Cc1ccc(S(=O)(=O)N2CCC(C(=O)NNC(=O)c3ccc(F)cc3)CC2)cc1	none
CCCN(C(=O)COc1ccc(Cl)cc1Cl)c1c(N)n(Cc2ccccc2)c(=O)[nH]c1=O	none
O=C(CNS(=O)(=O)c1c(Cl)cccc1Cl)OCc1csc(-c2ccccc2)n1	Cl transport mod -4.1 | KCC2 sec1 inactive | KCC2 bumet counter inactive | KCC2 secondary2 0.023 | HEK293 Tl flux inconclusive | KCC2 retest ouab 0.015 | HEK293 Tl flux2 inactive
NC(=O)c1nn(-c2ccccc2)nc1NC(=O)Cn1nnc(-c2ccccc2)n1	none
Cc1cc(C)c2oc(-c3ccc(C)c(NC(=S)NC(=O)/C=C/c4ccco4)c3)nc2c1	none (no result: Cl transport mod, ROMK primary)
CN(Cc1ccccc1)S(=O)(=O)c1ccc(Cl)c(C(=O)NCCc2ccccn2)c1	Cl transport mod -4.4 | KCC2 sec1 inactive | KCC2 bumet counter inactive | KCC2 secondary2 0.018 | HEK293 Tl flux inactive | KCC2 retest ouab 0.012 | HEK293 Tl flux2 inactive
O=C(COC(=O)c1cc([N+](=O)[O-])ccc1NCCO)c1ccccc1	Cl transport mod -3.2 | KCC2 sec1 inactive | KCC2 bumet counter inconclusive | KCC2 secondary2 0.023 | HEK293 Tl flux inactive | KCC2 retest ouab inconclusive | HEK293 Tl flux2 inactive
COc1ccc(OC)c(C(=O)COC(=O)c2ccccc2O)c1	none (no result: Cl transport mod) | KCC2 sec1 inactive | KCC2 bumet counter inactive | KCC2 secondary2 inactive | HEK293 Tl flux inactive | KCC2 retest ouab 0.023 | HEK293 Tl flux2 inconclusive
CC12CCC(C/C1=N/NC(=O)Nc1ccccc1)C2(C)C (stereo not drawn)	none
Cn1cc(C(=O)N/N=C/c2ccc3c(c2)OCO3)c2ccccc21	none (no result: MT stabilize HCS, DTT redox prof, ROMK primary)
Cc1ccc(COc2ccsc2-c2n[nH]c(=S)n2C)cc1	none (no result: Cl transport mod)
O=C(Cn1nnc2ccccc2c1=O)N[C@H](C(=O)O)c1ccccc1	none (no result: MT stabilize HCS, DTT redox prof)
C/C(=N\NC(=O)c1cc([N+](=O)[O-])cc([N+](=O)[O-])c1)c1ccco1	Cl transport mod 38 | KCC2 sec1 0.03 | KCC2 bumet counter 0.075 | KCC2 secondary2 inconclusive | HEK293 Tl flux 0.038 | KCC2 retest ouab 0.055 | HEK293 Tl flux2 0.017
CCOC(=O)COc1ccc(/C=C2\NC(=S)N(CC)C2=O)cc1	Cl transport mod -6.18 | KCC2 sec1 inactive | KCC2 bumet counter 0.0108 | KCC2 secondary2 inactive | HEK293 Tl flux inactive | KCC2 retest ouab 0.014 | HEK293 Tl flux2 inactive
O=c1cc(/N=C/c2coc3cc(Br)ccc3c2=O)[nH]c(=S)[nH]1	Cl transport mod 9.52 (no result: MT stabilize HCS, DTT redox prof, ROMK primary) | KCC2 sec1 0.0139 | KCC2 bumet counter 0.0446 | KCC2 secondary2 inactive | HEK293 Tl flux 0.00886 | KCC2 retest ouab inactive | HEK293 Tl flux2 inactive
CNC(=O)C1CC(=O)N(Cc2ccccc2)C(=Nc2ccc(OC)cc2)S1 (stereo not drawn)	none (no result: Cl transport mod) | KCC2 sec1 inconclusive | KCC2 bumet counter inactive | KCC2 secondary2 inactive | HEK293 Tl flux inactive | KCC2 retest ouab inactive | HEK293 Tl flux2 inactive
Cc1ccccc1-n1c(-c2csc3ccccc23)n[nH]c1=S	Cl transport mod 14.5 | KCC2 sec1 0.0157 | KCC2 bumet counter 0.0453 | KCC2 secondary2 inactive | HEK293 Tl flux 0.0152 | KCC2 retest ouab 0.0429 | HEK293 Tl flux2 inconclusive
Cc1cc(C#N)c(C)n1-c1cc(S(=O)(=O)N2CCOCC2)ccc1N1CCCC1	none
COc1ccc(CNC(=O)NC(C)(C)c2cccc(C(C)(C)NC(=O)NCc3ccc(OC)cc3)c2)cc1	none
Cc1cc(C)nc(SCc2ccc(F)cc2)n1	none (no result: ROMK primary)
Cc1sc2nc(C(C)C)nc(SCC(=O)N3CCN(C(=O)c4ccco4)CC3)c2c1C	none (no result: Cl transport mod) | KCC2 sec1 inactive | KCC2 bumet counter 0.017 | KCC2 secondary2 inactive | HEK293 Tl flux 0.012 | KCC2 retest ouab inactive | HEK293 Tl flux2 0.012
